The values that follow come from ChEMBL document CHEMBL1128504, “Novel, potent, and orally active substance P antagonists: synthesis and antagonist activity of N-benzylcarboxamide derivatives of pyrido[3,4-b]pyridine” (J Med Chem, 1995).

Molecules are shown by their SMILES.

The test system of test [1] is Cavia porcellus. In words: Percent inhibition of capsaicin-induced plasma extravasation in guinea-pig trachea at 3 mg/kg intravenous administration. Type of test: functional.
Test [2] concerns Cavia porcellus. Put plainly: Inhibition of capsaicin-induced plasma extravasation in guinea-pig trachea on intravenous administration. It counts as functional.
The target of the next test is Substance-P receptor (Homo sapiens, UniProt P25103). In words: Inhibition of [125I]-BH-Substance P binding to tachykinin receptor 1 in human IM-9 cells. Type of test: cell-based.
In test [3] the test system is Cavia porcellus. In words: Inhibition of capsaicin-induced plasma extravasation in guinea-pig trachea on peroral administration. The following applies: po. It counts as functional. The method, boiled down: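 Male Hartley guinea pigs (n = 6); sample given orally 45 min before pentobarbital 35 mg/kg ip. Capsaicin […] plus Evans' blue 20 mg/kg iv in ethanol-saline (3:7); trachea removed 10 min later after saline perfusion. Dye extracted in acetone-sodium sulfate and read at 620 nm per g tissue. Inhibition calculated relative to blank and control means.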

Chain of Substance-P receptor (P25103 whole entry, the tested form may be a part): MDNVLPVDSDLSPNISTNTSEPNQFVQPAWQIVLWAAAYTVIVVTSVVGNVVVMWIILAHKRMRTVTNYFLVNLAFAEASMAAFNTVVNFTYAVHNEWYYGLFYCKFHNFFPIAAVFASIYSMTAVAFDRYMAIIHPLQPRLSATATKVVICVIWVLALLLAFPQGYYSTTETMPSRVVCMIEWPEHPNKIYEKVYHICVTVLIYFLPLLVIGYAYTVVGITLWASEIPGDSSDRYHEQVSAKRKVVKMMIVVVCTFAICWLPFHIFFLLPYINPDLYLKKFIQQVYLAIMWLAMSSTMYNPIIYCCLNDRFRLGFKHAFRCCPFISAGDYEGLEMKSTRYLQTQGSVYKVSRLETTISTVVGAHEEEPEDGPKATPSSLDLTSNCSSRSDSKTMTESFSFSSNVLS

`COc1ccccc1CNCc1c(-c2ccccc2)c2cc(C)c(C)cc2c(=O)n1C`: the inhibition in vivo (commonly the relative decrease from the control value, in per cent) at 3 mg/kg in the test with Cavia porcellus [1] stood at 36.3%.
`Cn1c(C(=O)NCc2cc(C(F)(F)F)cc(C(F)(F)F)c2)c(-c2ccc(F)cc2)c2cccnc2c1=O`: it took a dose of 0.48 mg/kg to reach the 50% effect level with Cavia porcellus [2] (ED50). Moreover, the IC50 (commonly the concentration needed to halve the response being measured) at Substance-P receptor was 0.0011 µM.
Turning to `COc1ccccc1CNCc1c(-c2ccccc2)c2ccccc2c(=O)n1C`, on Substance-P receptor, the IC50 is 0.46 µM.
`Cc1cc2c(-c3ccccc3)c(C(=O)N(C)Cc3cc(C(F)(F)F)cc(C(F)(F)F)c3)n(C)c(=O)c2cc1C`: the ED50 (commonly the dose at which the effect has come halfway, by size or by number of responders) in the test on Cavia porcellus [2] was 0.49 mg/kg.
As for `Cc1cc2c(-c3ccccc3)c(CNCc3cc(C(F)(F)F)cc(C(F)(F)F)c3)n(C)c(=O)c2cc1C`, the IC50 on Substance-P receptor was 0.25 µM.
On the same count and under the same terms, under `Cc1cc(C)cc(CN(C)C(=O)c2c(-c3ccccc3C)c3ccccc3c(=O)n2C)c1` stands 0.032 µM; under `CN(Cc1ccccc1Cl)C(=O)Nc1c(-c2ccc(F)cc2)c2ccccc2c(=O)n1C`, 0.48 µM.
Consider `Cc1cc2c(-c3ccccc3)c(NC(=O)N(C)Cc3ccccc3)n(C)c(=O)c2cc1C`, for which the inhibition in vivo at 3 mg/kg in the test with Cavia porcellus [1] is 57.3%.
For the molecule `Cc1ccccc1-c1c(C(=O)N(C)Cc2cc(C(F)(F)F)cc(C(F)(F)F)c2)n(C)c(=O)c2ccccc12`, the ED50 in the test on Cavia porcellus [2] came out at 0.18 mg/kg; in the test on Cavia porcellus [3], 0.81 mg/kg.
In the case of `Cc1cc(C)cc(CN(C)C(=O)Nc2c(-c3ccccc3)c3cc(C)c(C)cc3c(=O)n2C)c1`, on Substance-P receptor, the 50% inhibitory concentration (IC50) was found to be 0.028 µM.
For the molecule `CN(Cc1cc(C(F)(F)F)cc(C(F)(F)F)c1)C(=O)c1c(-c2ccc(F)cc2)c2ccccc2c(=O)n1C`, the figures for the ED50 in the test with Cavia porcellus [2] and in the test with Cavia porcellus [3] were 0.063 mg/kg and 1 mg/kg, respectively. This molecule also registered an IC50 at Substance-P receptor of 0.0004 µM.
The molecule `Cc1ccc(-c2c(C(=O)N(C)Cc3cc(C)cc(C)c3)n(C)c(=O)c3ncccc23)cc1` yielded an IC50 at Substance-P receptor of 0.0044 µM.
On the same count and under the same terms, with `COc1ccccc1CNC(=O)c1c(-c2ccccc2C)c2ccccc2c(=O)n1C` the figure was 0.47 µM; with `CN(Cc1cc(C(F)(F)F)cc(C(F)(F)F)c1)Cc1c(-c2ccccc2)c2ccccc2c(=O)n1C`, 0.6 µM.
For the molecule `CN(Cc1cc(C(F)(F)F)cc(C(F)(F)F)c1)C(=O)c1c(-c2ccc(F)cc2)c2cccnc2c(=O)n1C`, the ED50 was determined as 0.017 mg/kg with Cavia porcellus [2] and 0.068 mg/kg in the test on Cavia porcellus [3]. The IC50 at Substance-P receptor worked out at 0.00021 µM.
`Cc1cc2c(-c3ccccc3)c(NC(=O)NCc3ccccc3)n(C)c(=O)c2cc1C` showed a concentration for half-maximal inhibition (IC50) at Substance-P receptor of 0.14 µM.
On the same count and under the same terms, under `Cc1cccc(NC(=O)Nc2c(-c3ccccc3)c3cc(C)c(C)cc3c(=O)n2C)c1` stands 0.84 µM.
Molecule `Cc1ccccc1-c1c(C(=O)NCc2cc(C(F)(F)F)cc(C(F)(F)F)c2)n(C)c(=O)c2ccccc12` yielded an ED50 with Cavia porcellus [2] of 1.1 mg/kg.
Regarding `COc1ccccc1CNC(=O)c1c(-c2ccccc2)c2ccccc2c(=O)n1C`, the IC50 on Substance-P receptor worked out at 0.86 µM.
On the same count and under the same terms, with `Cc1cc2c(-c3ccccc3)c(NC(=O)N(C)Cc3cc(C(F)(F)F)cc(C(F)(F)F)c3)n(C)c(=O)c2cc1C` the figure was 0.054 µM.
In the case of `COc1ccccc1CN(C)C(=O)c1c(-c2ccc(F)cc2)c2cccnc2c(=O)n1C`, it took a dose of 0.084 mg/kg to reach the 50% effect level in the test with Cavia porcellus [2] (ED50).
Molecule `CN(Cc1c(-c2ccccc2)c2ccccc2c(=O)n1C)C(=O)Cc1cc(C(F)(F)F)cc(C(F)(F)F)c1` returned an IC50 at Substance-P receptor of 0.11 µM. In other words, the sub-micromolar range.
The same measure, in the same setting: under `Cc1cc(C)cc(CN(C)C(=O)c2c(-c3ccc(F)cc3)c3cccnc3c(=O)n2C)c1` stands 0.0051 µM; under `Cc1ccc(-c2c(C(=O)N(C)Cc3cc(Cl)cc(Cl)c3)n(C)c(=O)c3ncccc23)cc1`, 0.0034 µM.
On the same count and under the same terms, under `COc1ccccc1CN(C)Cc1c(-c2ccccc2)c2cc(C)c(C)cc2c(=O)n1C` stands 0.8 µM; under `CN(Cc1ccccc1Cl)C(=O)c1c(-c2ccc(F)cc2)c2cccnc2c(=O)n1C`, 0.032 µM.
Take `Cc1cc2c(-c3ccccc3)c(NC(=O)N(C)Cc3ccccc3Cl)n(C)c(=O)c2cc1C`: the inhibition in vivo at 3 mg/kg in the test with Cavia porcellus [1] turned out to be 58.5%.
As to `CN(Cc1cc(C(F)(F)F)cc(C(F)(F)F)c1)C(=O)c1c(-c2ccccc2)c2cccnc2c(=O)n1C`, the ED50 was determined as 0.027 mg/kg in the test with Cavia porcellus [2] and 0.17 mg/kg with Cavia porcellus [3]. The same molecule gave an IC50 at Substance-P receptor of 0.00025 µM.
For the molecule `CN(Cc1ccccc1)C(=O)Nc1c(-c2ccccc2)c2ccccc2c(=O)n1C`, the IC50 on Substance-P receptor stood at 1.1 µM.
In turn, `Cc1ccc(-c2c(C(=O)N(C)Cc3cc(C(F)(F)F)cc(C(F)(F)F)c3)n(C)c(=O)c3ncccc23)cc1` [7-METHYL-8-OXO-5-P-TOLYL-7,8-DIHYDRO-[1,7]NAPHTHYRIDINE-6-CARBOXYLIC ACID (3,5-BIS-TRIFLUOROMETHYL-BENZYL)-METHYL-AMIDE (STRUCTURAL MIX)] had an IC50 at Substance-P receptor of 0.007 µM. Besides, the ED50 with Cavia porcellus [3] came to 0.11 mg/kg.
Consider `COc1ccccc1CN[C@H]1CCCN[C@H]1c1ccccc1` [CP-99994], for which the ED50 in the test on Cavia porcellus [2] came out at 0.017 mg/kg; in the test with Cavia porcellus [3], 8.7 mg/kg.
